Legend:
[1] = tested on: SNU-5; assay: Growth inhibition of human SNU5 cells after 72 hrs by CCK-8 assay; type: functional, cell-based
[2] = Drug recovery in rat liver microsomes at 1 uM measured after 30 mins by LC-MS/MS analysis; type: ADME, microsome; details: liver microsomes, read-out: Drug recovery
[3] = Intrinsic clearance in rat liver microsomes assessed per mg protein at 1 uM preincubated for 5 mins followed by NADPH addition measured after 5 to 30 mins by LC-MS/MS analysis; type: ADME, microsome; details: read-out: CLH
Outline: (§1)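 Microsomes (0.5 mg/ml) with 1 µM compound were preincubated 5 min at 37°C in 100 mM phosphate buffer pH 7.4, then started with 1 mM NADPH. Samples were taken at 0, 5, 10 and 30 min, quenched with acetonitrile/tinidazole and run by LC-MS/MS. CLint = k / microsomal protein concentration. Midazolam was the positive control.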

[4] = Intrinsic clearance in monkey liver microsomes assessed per mg protein at 1 uM preincubated for 5 mins followed by NADPH addition measured after 5 to 30 mins by LC-MS/MS analysis; details: liver microsomes; read-out: CLH
[5] = Drug recovery in monkey liver microsomes at 1 uM measured after 30 mins by LC-MS/MS analysis
[6] = tested on: Liver; assay: (§2) Drug recovery in human liver microsomes at 1 uM measured after 30 mins by LC-MS/MS analysis; type: ADME, microsome; details: microsomes, 0.5 h, 1 µM
Outline: (§3)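 Liver microsomes (0.5 mg/ml) were incubated with 1 µM compound at 37°C in 100 mM phosphate buffer pH 7.4 without NADPH for 30 min. Reactions were quenched with acetonitrile/tinidazole internal standard and analysed by LC-MS/MS. Recovery (%) was taken from the compound/internal standard peak area ratio.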

[7] = Intrinsic clearance in human liver microsomes assessed per mg protein at 1 uM preincubated for 5 mins followed by NADPH addition measured after 5 to 30 mins by LC-MS/MS analysis; type: ADME, microsome; details: read-out: CLH; outline: as §1
[8] = biological target: T1, CYP2D6 (Homo sapiens, UniProt P10635); assay: Reversible inhibition of CYP2D6 in human liver microsomes at 10 uM after 20 mins in presence of NADPH by LC-MS/MS analysis; type: ADME; details: liver microsomes
T1 sequence (P10635 whole entry): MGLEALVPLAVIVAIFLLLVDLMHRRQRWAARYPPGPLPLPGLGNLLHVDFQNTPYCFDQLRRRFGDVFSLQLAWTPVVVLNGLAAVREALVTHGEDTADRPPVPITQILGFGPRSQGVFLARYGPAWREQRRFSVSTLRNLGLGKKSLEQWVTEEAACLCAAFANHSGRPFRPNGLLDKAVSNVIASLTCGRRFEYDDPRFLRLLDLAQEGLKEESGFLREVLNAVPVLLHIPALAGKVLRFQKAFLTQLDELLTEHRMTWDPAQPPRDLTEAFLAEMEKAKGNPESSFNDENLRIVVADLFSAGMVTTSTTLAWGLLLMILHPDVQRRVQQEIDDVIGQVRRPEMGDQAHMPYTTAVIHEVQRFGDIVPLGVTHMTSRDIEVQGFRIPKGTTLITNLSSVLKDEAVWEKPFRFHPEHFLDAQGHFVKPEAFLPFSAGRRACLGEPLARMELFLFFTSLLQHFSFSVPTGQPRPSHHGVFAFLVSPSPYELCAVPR

[9] = biological target: T2, CYP2C19 (Homo sapiens, UniProt P33261); assay: Reversible inhibition of CYP2C19 in human liver microsomes at 10 uM after 20 mins in presence of NADPH by LC-MS/MS analysis; type: ADME; details: liver microsomes
T2 sequence (P33261 whole entry): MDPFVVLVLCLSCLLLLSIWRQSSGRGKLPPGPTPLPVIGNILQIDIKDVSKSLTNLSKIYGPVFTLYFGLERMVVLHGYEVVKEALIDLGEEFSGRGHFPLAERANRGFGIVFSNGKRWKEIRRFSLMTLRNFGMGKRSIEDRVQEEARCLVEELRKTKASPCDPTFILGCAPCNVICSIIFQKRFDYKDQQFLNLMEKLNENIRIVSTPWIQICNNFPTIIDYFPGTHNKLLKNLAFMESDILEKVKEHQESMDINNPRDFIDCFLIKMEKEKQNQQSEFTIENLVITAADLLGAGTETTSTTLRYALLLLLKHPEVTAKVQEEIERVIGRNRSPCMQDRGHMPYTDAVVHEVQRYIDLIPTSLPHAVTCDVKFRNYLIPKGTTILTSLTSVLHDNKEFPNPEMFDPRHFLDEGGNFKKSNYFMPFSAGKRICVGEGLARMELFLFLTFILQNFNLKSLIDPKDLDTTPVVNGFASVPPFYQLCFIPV

[10] = biological target: Cytochrome P450 3A4 (Homo sapiens, UniProt P08684); assay: (§4) Time dependent irreversible inhibition of CYP3A4 in human liver microsomes at 10 uM preincubated with compound followed by NADPH addition by LC-MS/MS analysis; type: ADME; details: microsomes, 10 µM
Cytochrome P450 3A4, sequence (P08684 whole entry): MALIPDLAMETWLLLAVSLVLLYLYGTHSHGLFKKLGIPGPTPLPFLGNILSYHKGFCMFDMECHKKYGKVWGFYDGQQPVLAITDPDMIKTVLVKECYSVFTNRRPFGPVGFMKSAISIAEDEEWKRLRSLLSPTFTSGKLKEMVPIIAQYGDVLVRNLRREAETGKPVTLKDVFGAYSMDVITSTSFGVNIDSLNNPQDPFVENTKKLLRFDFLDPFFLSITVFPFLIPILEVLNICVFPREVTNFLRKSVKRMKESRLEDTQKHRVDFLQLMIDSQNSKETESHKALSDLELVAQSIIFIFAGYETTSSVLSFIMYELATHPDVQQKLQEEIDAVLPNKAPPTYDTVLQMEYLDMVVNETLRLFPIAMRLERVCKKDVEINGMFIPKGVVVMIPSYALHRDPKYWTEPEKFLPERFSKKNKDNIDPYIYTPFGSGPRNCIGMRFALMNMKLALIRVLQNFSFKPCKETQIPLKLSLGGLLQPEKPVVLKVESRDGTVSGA
Outline: (§5)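 HLM (0.2 mg/ml) with 10 µM compound were preincubated 0, 5, 10 or 20 min at 37°C with 1 mM NADPH or PBS. Substrate cocktail (halved concentrations) plus NADPH was then added for 10 min. Metabolites were measured by LC-MS/MS. Kobs is the slope of relative activity versus preincubation time.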

[11] = tested on: NCI-H1993; assay: Growth inhibition of human NCI-H1993 cells after 72 hrs by CCK-8 assay; type: functional, cell-based; details: Homo sapiens, NCI-H1993, 72 h
[12] = biological target: T3, CYP3A4 (Homo sapiens, UniProt P08684); assay: Reversible inhibition of CYP3A4 in human liver microsomes at 10 uM after 20 mins in presence of NADPH by LC-MS/MS analysis; type: ADME; details: liver microsomes
T3 sequence (P08684 whole entry): as above

[13] = as §2; type: ADME, microsome; details: liver microsomes, read-out: Drug recovery; outline: as §3
[14] = biological target: T4, CYP1A2 (Homo sapiens, UniProt P05177); assay: Reversible inhibition of CYP1A2 in human liver microsomes at 10 uM after 20 mins in presence of NADPH by LC-MS/MS analysis; type: ADME
T4 sequence (P05177 whole entry): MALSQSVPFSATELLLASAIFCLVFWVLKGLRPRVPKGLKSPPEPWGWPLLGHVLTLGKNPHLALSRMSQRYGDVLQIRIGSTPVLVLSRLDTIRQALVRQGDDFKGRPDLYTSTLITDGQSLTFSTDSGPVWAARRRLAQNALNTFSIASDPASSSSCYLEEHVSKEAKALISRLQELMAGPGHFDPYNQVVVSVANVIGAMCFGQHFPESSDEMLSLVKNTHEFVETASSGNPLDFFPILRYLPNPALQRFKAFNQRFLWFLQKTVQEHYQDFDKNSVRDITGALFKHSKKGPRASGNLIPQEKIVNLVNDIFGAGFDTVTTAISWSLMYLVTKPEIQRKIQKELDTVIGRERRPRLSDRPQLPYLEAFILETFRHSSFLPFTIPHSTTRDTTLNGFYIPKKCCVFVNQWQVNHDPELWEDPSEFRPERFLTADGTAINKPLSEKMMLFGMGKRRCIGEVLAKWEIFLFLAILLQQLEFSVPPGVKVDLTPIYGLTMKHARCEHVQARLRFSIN

[15] = biological target: T5, CYP2C9 (Homo sapiens, UniProt P11712); assay: Reversible inhibition of CYP2C9 in human liver microsomes at 10 uM after 20 mins by in presence of NADPH LC-MS/MS analysis; type: ADME; details: liver microsomes
T5 sequence (P11712 whole entry): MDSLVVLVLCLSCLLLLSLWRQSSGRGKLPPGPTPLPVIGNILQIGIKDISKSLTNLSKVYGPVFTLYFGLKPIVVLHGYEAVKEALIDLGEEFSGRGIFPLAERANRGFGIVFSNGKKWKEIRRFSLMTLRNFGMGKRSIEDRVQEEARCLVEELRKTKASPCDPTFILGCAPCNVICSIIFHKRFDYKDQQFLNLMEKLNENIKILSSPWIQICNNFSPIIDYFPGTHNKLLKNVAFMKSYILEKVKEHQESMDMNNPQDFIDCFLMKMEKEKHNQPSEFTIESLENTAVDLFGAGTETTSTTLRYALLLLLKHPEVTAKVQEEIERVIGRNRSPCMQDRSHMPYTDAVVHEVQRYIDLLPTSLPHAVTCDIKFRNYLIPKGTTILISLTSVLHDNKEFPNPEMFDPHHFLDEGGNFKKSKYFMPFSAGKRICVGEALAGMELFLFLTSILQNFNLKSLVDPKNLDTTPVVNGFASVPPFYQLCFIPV

[16] = biological target: T1, CYP2D6; assay: Time dependent irreversible inhibition of CYP2D6 in human liver microsomes at 10 uM preincubated with compound followed by NADPH addition by LC-MS/MS analysis; type: ADME; details: liver microsomes; outline: as §5
[17] = biological target: T2, CYP2C19; assay: Time dependent irreversible inhibition of CYP2C19 in human liver microsomes at 10 uM preincubated with compound followed by NADPH addition by LC-MS/MS analysis; type: ADME; outline: as §5
[18] = biological target: T3, CYP3A4; assay: as §4; type: ADME; details: liver microsomes; outline: as §5
[19] = AUC (0 to 24 hrs) in Sprague-Dawley rat plasma at 6 mg/kg, po by UPLC-MS/MS analysis; type: ADME, organism-based; set-up: dose 6 mg/kg, time < 24 hr, route oral
Outline: (§6)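 Male Sprague-Dawley rats (180-220 g) were fasted overnight with free access to water. Dosing was intravenous (n=2) or oral at 6 mg/kg (n=3). Heparinized blood was drawn from 0 to 1440 min. Plasma was frozen at -20°C, then precipitated with acetonitrile containing internal standard, centrifuged and analysed by UPLC-MS/MS.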

[20] = Cmax in Sprague-Dawley rat plasma at 6 mg/kg, po by UPLC-MS/MS analysis; type: ADME, organism-based; set-up: dose 6 mg/kg, route oral; outline: as §6
[21] = Half life in Sprague-Dawley rat plasma at 1 mg/kg, iv by UPLC-MS/MS analysis; type: ADME, organism-based; outline: as §6
[22] = biological target: T5, CYP2C9; assay: Time dependent irreversible inhibition of CYP2C9 in human liver microsomes at 10 uM preincubated with compound followed by NADPH addition by LC-MS/MS analysis; type: ADME; details: liver microsomes; outline: as §5
[23] = Clearance in Sprague-Dawley rat plasma at 1 mg/kg, iv by UPLC-MS/MS analysis; type: ADME, organism-based; outline: as §6
[24] = Oral bioavailability in Sprague-Dawley rat plasma at 6 mg/kg by UPLC-MS/MS analysis; type: ADME, organism-based; details: Sprague-Dawley, plasma; outline: as §6
[25] = biological target: T4, CYP1A2; assay: Time dependent irreversible inhibition of CYP1A2 in human liver microsomes at 10 uM preincubated with compound followed by NADPH addition by LC-MS/MS analysis; type: ADME; details: liver microsomes; outline: as §5
[26] = Volume of distribution at steady state in Sprague-Dawley rat plasma at 1 mg/kg, iv by UPLC-MS/MS analysis; type: ADME, organism-based; details: read-out: Vdss
Outline: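 Male Sprague-Dawley rats (180-220 g), fasted overnight with water available, dosed iv (n=2). Blood on heparin collected from 0 to 1440 min. Plasma obtained by centrifugation and stored at -20°C. Proteins precipitated with acetonitrile containing internal standard, then UPLC-MS/MS. Vss taken from the iv data.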

[27] = biological target: Hepatocyte growth factor receptor (Homo sapiens, UniProt P08581); assay: Inhibition of c-MET (unknown origin) using TK substrate-biotin peptide as substrate preincubated for 5 to 10 mins followed by ATP addition measured after 30 mins by HTRF assay
Hepatocyte growth factor receptor, sequence (P08581 whole entry): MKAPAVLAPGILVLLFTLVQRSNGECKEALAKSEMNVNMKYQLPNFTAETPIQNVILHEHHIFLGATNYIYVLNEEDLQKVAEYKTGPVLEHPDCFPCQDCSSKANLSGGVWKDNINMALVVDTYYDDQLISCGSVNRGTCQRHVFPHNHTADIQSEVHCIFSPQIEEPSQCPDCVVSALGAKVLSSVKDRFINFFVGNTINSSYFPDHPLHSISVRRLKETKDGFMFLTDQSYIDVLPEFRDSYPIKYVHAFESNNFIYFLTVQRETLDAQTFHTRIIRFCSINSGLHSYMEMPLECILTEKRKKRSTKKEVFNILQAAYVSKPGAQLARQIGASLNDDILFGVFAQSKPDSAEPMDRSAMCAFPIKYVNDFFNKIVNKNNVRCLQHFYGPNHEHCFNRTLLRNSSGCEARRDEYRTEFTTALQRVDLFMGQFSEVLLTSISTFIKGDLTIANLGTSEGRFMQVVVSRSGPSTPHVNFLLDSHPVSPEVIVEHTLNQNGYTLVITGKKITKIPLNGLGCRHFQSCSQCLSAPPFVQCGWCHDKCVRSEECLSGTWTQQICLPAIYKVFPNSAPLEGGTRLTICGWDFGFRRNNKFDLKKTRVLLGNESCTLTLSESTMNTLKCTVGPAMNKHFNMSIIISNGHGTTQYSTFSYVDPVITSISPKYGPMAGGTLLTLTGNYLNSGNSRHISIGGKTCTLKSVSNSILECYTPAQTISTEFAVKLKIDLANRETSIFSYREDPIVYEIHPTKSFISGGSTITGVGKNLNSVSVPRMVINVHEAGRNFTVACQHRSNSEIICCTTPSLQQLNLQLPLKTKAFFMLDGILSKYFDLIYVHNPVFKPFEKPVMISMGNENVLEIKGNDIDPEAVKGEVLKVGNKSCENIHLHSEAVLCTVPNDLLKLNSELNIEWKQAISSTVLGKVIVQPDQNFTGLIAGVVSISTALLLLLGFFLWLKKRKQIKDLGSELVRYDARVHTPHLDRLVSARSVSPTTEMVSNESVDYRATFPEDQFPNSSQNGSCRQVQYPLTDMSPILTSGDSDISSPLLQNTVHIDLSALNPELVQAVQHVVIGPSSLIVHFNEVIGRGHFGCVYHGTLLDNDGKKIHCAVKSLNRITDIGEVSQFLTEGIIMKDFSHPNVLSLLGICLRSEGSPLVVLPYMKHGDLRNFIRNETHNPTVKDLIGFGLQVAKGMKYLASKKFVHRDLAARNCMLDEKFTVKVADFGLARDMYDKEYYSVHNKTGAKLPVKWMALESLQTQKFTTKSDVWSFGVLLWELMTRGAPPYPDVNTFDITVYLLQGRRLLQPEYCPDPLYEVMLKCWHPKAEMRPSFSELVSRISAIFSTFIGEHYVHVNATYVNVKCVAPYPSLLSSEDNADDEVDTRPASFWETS

| SMILES | IC50 ([1]; Homo sapiens, SNU-5, 72 h) [nM] | remaining at 0.5 h, 1 µM [2] [%] | microsomal CLint at 1 µM [3] [µL/min/mg] | microsomal CLint at 1 µM [4] [µL/min/mg] | remaining at 0.5 h, 1 µM [5] [%] | microsomal CLint at 1 µM [7] [µL/min/mg] | inhibition at 20 min, 10 µM [8] [%] | inhibition at 20 min, 10 µM [9] [%] | IC50 [11] [nM] | inhibition at 20 min, 10 µM [12] [%] | remaining at 0.5 h, 1 µM [13] [%] | inhibition at 20 min, 10 µM [14] [%] | inhibition at 20 min, 10 µM [15] [%] | bioavailability [24] [%] | also measured |
| --- | --- | --- | --- | --- | --- | --- | --- | --- | --- | --- | --- | --- | --- | --- | --- |
| CC(c1ccc2ncc(-c3cnn(C)c3)cc2c1)n1nnc2ncc(-c3cnn(C)c3)nc21 (centres undefined) | 0.5 | 115 | 22 | 42 | 79 | 12 | – | – | – | – | – | – | – | – | Drug recovery [6]: 123% |
| CC(c1cc2cc(-c3cnn(C)c3)cnc2cc1F)n1nnc2ncc(-c3cnn(C)c3)nc21 (centres undefined) | 1.7 | 103 | 34 | 11 | 65 | 5 | < 50 | < 50 | 0.9 | < 50 | 101 | < 50 | < 50 | – | TDI [10]: Active |
| CC(c1cc2cc(-c3cnn(C)c3)cnc2cc1F)n1nnc2ncc(-c3ccc(C(N)=O)c(F)c3)nc21 (centres undefined) | 0.6 | 115 | 1 | 6 | 103 | 2 | < 50 | < 50 | 0.9 | < 50 | 120 | < 50 | < 50 | 8.2 | inhibition at 10 µM [16]: < 50%; inhibition at 10 µM [17]: < 50%; inhibition at 10 µM [18]: < 50%; AUC(0-t) at 24 h [19]: 879 ng·h/mL; Cmax [20]: 98.9 ng/mL; half-life [21]: 3.2 h; inhibition at 10 µM [22]: < 50%; clearance [23]: 9.33 mL/min/kg; inhibition at 10 µM [25]: < 50%; Vd [26]: 2 L/kg |
| CC(c1cc2cc(-c3cnn(C)c3)cnc2cc1F)n1nnc2ncc(-c3cnn(CCO)c3)nc21 (single isomer, unassigned; enantiomer 2) | – | – | – | – | – | – | – | – | 0.6 | – | – | – | – | 8.8 | IC50 ([1]; snu-5): 0.6 nM; IC50 [27]: 0.48 nM |

Source: ChEMBL document CHEMBL4020721 (Eur J Med Chem, 2017)
